Legend:
Details in all cases: in vivo
Avena sterilis = test: Effect on chlorophyll content in Avena sterilis assessed as chlorophyll dissipation rate at 20 degC in the dark at 320 uM relative to control
Triticum aestivum = test: Effect on chlorophyll content in Triticum aestivum (wheat) assessed as chlorophyll dissipation rate at 20 degC in the dark at 320 uM relative to control
Avena sativa = test: Effect on chlorophyll content in Avena sativa assessed as chlorophyll dissipation rate at 20 degC in the dark at 320 uM relative to control
Avena fatua = test: Effect on chlorophyll content in Avena fatua assessed as chlorophyll dissipation rate at 20 degC in the dark at 320 uM relative to control
Hordeum vulgare = test: Effect on chlorophyll content in Hordeum vulgare (barley) assessed as chlorophyll dissipation rate at 20 degC and 12 hr photoperiod at 320 uM relative to control; assay type: ADME, organism-based
Summary of the method: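 Leaf sections were treated with 320 µM metabolite and incubated in the dark at 20 °C, with 16 tubes per treatment. Every 12 h, segments from one tube were split into four tubes and extracted in DMSO at 65 °C for 30 min. Extracts were read at A665, tissue was dried at 105 °C and weighed, and chlorophyll was expressed as A665 per g dry weight.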

Measured: Activity

C[C@@H]1CC[C@H](O)/C=C/C(=O)O[C@H](C)CC[C@H](O)/C=C/C(=O)O1 [(5S,8R,13S,16R)-(-)-PYRENOPHOROL]
Non-toxic: all assays above
